From ChEMBL document CHEMBL5233208, “Optimization of P2Y12 Antagonist Ethyl 6-(4-((Benzylsulfonyl)carbamoyl)piperidin-1-yl)-5-cyano-2-methylnicotinate (AZD1283) Led to the Discovery of an Oral Antiplatelet Agent with Improved Druglike Properties” (J Med Chem, 2019)
Calls of active or inactive are those of the source. The rule behind the calls is not given here.

Columns and labels:
Rattus norvegicus [1] = test: Antithrombotic activity in anesthetized Wistar rat model of tail-bleeding assessed as increase in bleeding time po administered as single dose measured at 1.5 hrs post dose; type: functional
Outline: (§1)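 Male rats (250–300 g, n = 10 per dose) acclimatized at least 7 days, then dosed by oral gavage. At 1.5 h, anesthetized with 2% pentobarbital i.p. at 50 mg/kg. Tail transected 4 mm from the tip and immersed in saline at 37 °C; bleeding ended when no blood appeared for 30 s. Bleeding time and blood loss weight recorded as mean ± SEM.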

Rattus norvegicus [2] = test: Antithrombotic activity in anesthetized Wistar rat model of FeCL3-induced carotid artery thrombosis assessed as reduction in thrombus weight at 10 mg/kg, po administered as single dose measured at 1.5 hrs post dose; type: functional, organism-based
Outline: (§2)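 Compounds in 0.5% CMC-Na given to Wistar rats as a single oral gavage dose (10 mL/kg). Rats anesthetized with 2% pentobarbital i.p. at 50 mg/kg and kept on a heating pad. At 1.5 h post-dose, filter paper soaked in 20% FeCl3 applied to the isolated left carotid artery for 10 min; thrombus weight recorded. Mean ± SEM, n = 10.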

Rattus norvegicus [3] = test: Antithrombotic activity in anesthetized Wistar rat model of FeCL3-induced carotid artery thrombosis assessed as reduction in thrombus weight po administered as single dose measured at 1.5 hrs post dose; type: functional; outline: as §2
Homo sapiens = species: Homo sapiens; test: Antiplatelet activity in human platelet-rich plasma assessed as inhibition of ADP-induced platelet aggregation by aggregometry; type: functional
Outline: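 Human PRP from healthy donors free of aspirin/NSAIDs for at least two weeks, drawn into ACD; PRP spun at 300 g for 10 min, PPP at 2000 g. Compound in 0.5% DMSO preincubated 2 min at 37 °C with stirring (900 rpm). Aggregation induced by 10 μM ADP (final) and followed optically for 5 min.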

[4] = Metabolic stability in rat liver microsomes assessed as half life at […] measured up to 60 mins in presence of NADPH regeneration system by LC-MS/MS analysis; type: ADME, Microsome
[5] = Metabolic stability in dog liver microsomes assessed as half life at […] measured up to 60 mins in presence of NADPH regeneration system by LC-MS/MS analysis; type: ADME, Canis lupus familiaris, Microsome
[6] = Metabolic stability in human liver microsomes assessed as half life at […] measured up to 60 mins in presence of NADPH regeneration system by LC-MS/MS analysis; type: ADME, Microsome
[7] = Cmax in Sprague-Dawley rat at 5 mg/kg,po measured up to 24 hrs by LC-MS/MS analysis; type: ADME, organism-based; design: time < 24 hrs, dose 5 mg/kg, route po; conditions: in vivo
[8] = Half life in Sprague-Dawley rat at 5 mg/kg,po measured up to 24 hrs by LC-MS/MS analysis; type: ADME, organism-based; conditions: in vivo
[9] = Tmax in Sprague-Dawley rat at 5 mg/kg,po measured up to 24 hrs by LC-MS/MS analysis; type: ADME, organism-based; conditions: in vivo
[10] = AUC (0 to infinity) in Sprague-Dawley rat at 5 mg/kg,po measured up to 24 hrs by LC-MS/MS analysis; type: ADME, organism-based; design: time < 24 hrs, dose 5 mg/kg, route po; conditions: in vivo
[11] = MRT in Sprague-Dawley rat at 5 mg/kg,po measured up to 24 hrs by LC-MS/MS analysis; type: ADME, organism-based; conditions: in vivo
Rattus norvegicus [12] = test: Antithrombotic activity in anesthetized Wistar rat model of tail-bleeding assessed as increase in bleeding weight at […], po administered as single dose measured at 1.5 hrs post dose; type: functional
Rattus norvegicus [13] = test: Antithrombotic activity in anesthetized Wistar rat model of tail-bleeding assessed as increase in bleeding weight at 5 mg/kg, po administered as single dose measured at 1.5 hrs post dose; type: functional; outline: as §1
Rattus norvegicus [14] = test: Antithrombotic activity in anesthetized Wistar rat model of tail-bleeding assessed as increase in bleeding weight at 10 mg/kg, po administered as single dose measured at 1.5 hrs post dose; type: functional; outline: as §1
Rattus norvegicus [15] = test: Antithrombotic activity in anesthetized Wistar rat model of tail-bleeding assessed as increase in bleeding weight at 20 mg/kg, po administered as single dose measured at 1.5 hrs post dose; type: functional; outline: as §1
Rattus norvegicus [16] = test: Antithrombotic activity in anesthetized Wistar rat model of tail-bleeding assessed as increase in bleeding weight at 40 mg/kg, po administered as single dose measured at 1.5 hrs post dose; type: functional; outline: as §1
Rattus norvegicus [17] = test: Antithrombotic activity in anesthetized Wistar rat model of tail-bleeding assessed as increase in bleeding time at 40 mg/kg, po administered as single dose measured at 1.5 hrs post dose; type: functional; outline: as §1
Rattus norvegicus [18] = test: Antithrombotic activity in anesthetized Wistar rat model of FeCL3-induced carotid artery thrombosis assessed as reduction in thrombus weight by measuring inhibition of thrombosis formation at 40 mg/kg, po administered as single dose measured at 1.5 hrs post dose; type: functional; design: scale not given: the % may be the effect or the level left; outline: as §2
[19] = Oral bioavailability in Sprague-Dawley rat at 5 mg/kg,po measured up to 24 hrs by LC-MS/MS analysis; type: ADME, organism-based; conditions: in vivo
[20] = Metabolic stability in rat liver microsomes assessed as intrinsic clearance at 0.1 µM measured up to 60 mins in presence of NADPH regeneration system by LC-MS/MS analysis; conditions: 1 h
[21] = Metabolic stability in dog liver microsomes assessed as intrinsic clearance at 0.1 µM measured up to 60 mins in presence of NADPH regeneration system by LC-MS/MS analysis; conditions: 1 h
[22] = Metabolic stability in human liver microsomes assessed as intrinsic clearance at 0.1 µM measured up to 60 mins in presence of NADPH regeneration system by LC-MS/MS analysis; conditions: 1 h

Question: For `Cc1ccc(CS(=O)(=O)NC(=O)C2(C)CCN(c3nc4c(cc3C#N)C(=O)OC4)CC2)cc1`, which ED100 (Rattus norvegicus [1]) is on record?
Answer: 7.58 mg/kg

Question: What about the Activity (Rattus norvegicus [2]) of the same compound?
Answer: Active

Question: What about the ED50 (Rattus norvegicus [3]) of the same compound?
Answer: 27 mg/kg

Question: What about the IC50 (Homo sapiens) of the same compound?
Answer: 2940 nM

Question: What about the half-life [4] of the same compound?
Answer: 1.48 h

Question: What about the half-life [5] of the same compound?
Answer: 1.62 h

Question: And the half-life [6]?
Answer: 3.47 h

Question: What about the Cmax [7] of the same compound?
Answer: 1660 ng/mL

Question: What about the half-life [8] of the same compound?
Answer: 2.91 h

Question: What about the Tmax [9] of the same compound?
Answer: 0.25 h

Question: What about the AUC(0-inf) [10] of the same compound?
Answer: 4120 ng·h/mL

Question: What about the MRT [11] of the same compound?
Answer: 3.64 h

Question: And the Activity (Rattus norvegicus [12])?
Answer: 0.24 g

Question: And the Activity (Rattus norvegicus [13])?
Answer: 0.31 g

Question: What about the Activity (Rattus norvegicus [14]) of the same compound?
Answer: 0.39 g

Question: What about the Activity (Rattus norvegicus [15]) of the same compound?
Answer: 0.43 g

Question: And the Activity (Rattus norvegicus [16])?
Answer: 0.66 g

Question: What about the Time (Rattus norvegicus [17]) of the same compound?
Answer: 33.09 min

Question: And the Activity (Rattus norvegicus [18])?
Answer: 56%

Question: And the bioavailability [19]?
Answer: 51%

Question: What about the intrinsic clearance [20] of the same compound?
Answer: 10.6 mL/min/g

Question: What about the intrinsic clearance [21] of the same compound?
Answer: 116.3 mL/min/g

Question: And the intrinsic clearance [22]?
Answer: 10.1 mL/min/g
